Rows were chosen to be rich in hits. Some 3.6% of all compounds tested hit in one or more screens of this group.
BB579 growth dn: chemicals that inhibit yeast BB579 growth in restrictive medium (lifespan-shortening candidates). 140,000 tested, 0.51% active. S. cerevisiae BB579 growth, OD615, 48 h. AID 804. inhibition, % at 10 µM;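 active = inhibition above a set limit, 3 SD over the mean compound inhibition, cut at about 44% in these data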
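Test system: S. cerevisiae DeaD strain BB579 yeast; Medium: restrictive CSMM-D medium; Compound: one dose, 10 µM compound with 0.25% DMSO; Incubation: 4 h cell preincubation, 48 h compound exposure, 30 °C humidified; Signal: OD at 615 nm; Benchmarks: amphotericin B at 10 µg/mL as positive control.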
Measles CPE: protection of cells from measles virus; protection (pct of control), % at 4 µM; Measles virus-infected cells, CPE protection, absorbance; 140,000 tested, 1.5% active; AID 841; in the data active = protection mostly above about 24%, no sharp cut-off; inactive = mostly below about 26%
RAM inhibit: blocks the yeast RAM network. AID 868. S. cerevisiae dse1pr::URA3 reporter, 5-FOA growth OD615, 2 d; analog-sensitive cbk1-as2 kinase mutant strain. inhibition, % at 50 µM. 190,000 tested, 1.8% active;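 active = inhibition above a set limit, 3 SD over mean compound inhibition, cut at about 8.4% in these data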;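 note: 0% = DMSO-only wells with no growth and 100% = 10 µM 1-NA-PP1 full growth; inhibition rescues growth on 5-FOA so higher OD means more RAM inhibition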
Yeast lifespan up: extends the lifespan of yeast | S. cerevisiae growth with nicotinamide, OD615; deaD strain in restrictive glucose medium | inhibition of the nicotinamide effect, % at 10 µM | 130,000 tested, 0.68% active | AID 775;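 active = inhibition above a set limit, placed 3 SD over the median of all compounds, cut at about 26% in these data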;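 note: 0% = nicotinamide-treated wells and 100% = cells grown without nicotinamide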
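assay system = DeaD-strain S. cerevisiae | buffer or medium = restrictive glucose medium | reagent = 1.5 mM nicotinamide | compound = 10 µM single point, 0.25% DMSO | incubation = 48 h compound exposure at 30 °C, humidified | signal = OD615 measurement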
RAM efflux-def: RAM network inhibitors in efflux-deficient yeast. max inhibition, %. 1,200 tested, under 10 active. AID 1305. S. cerevisiae efflux-deficient reporter strain, 5-FOA growth OD615, 2 days. shares compounds with RAM inhibit; call rule not given here;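 note: plate controls were vehicle for no effect and reference inhibitor for full effect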
* hit, by the source's call; / = no result given.

SMILES	BB579 growth dn	Measles CPE	RAM inhibit	Yeast lifespan up	RAM efflux-def
Cc1cccn2cc(COc3ccc(-c4ccccc4)cc3)nc12	/	/	-0.4	/	/
C=CCc1cc(Cl)ccc1OCCN1CC(C)OC(C)C1 (configuration not stated)	/	/	2.9	/	/
O=C(Nc1ccc2c(c1)OCO2)c1ccc(COc2ccc3c(c2)CCC3)o1	-35.0	23.9	11.5*	-7.5	3.0
CCN(CC(=O)Nc1c(F)cccc1F)C(=O)COc1ccc2c(C)cc(=O)oc2c1	/	/	7.2	/	/
CCOc1ccc(-c2noc(-c3ccncc3)n2)cc1OCC	-15.2	4.3	1.2	-15.2	/
O=C(O)CCCCn1c(SCc2ccccc2Cl)nc2ccsc2c1=O	/	/	16.9*	/	1.4
N#Cc1nc(Cc2cccc3ccccc23)oc1N1CCOCC1	-10.4	9.3	0.6	-10.4	/
Fc1ccc(N2CCN(c3nc(-c4ccco4)cc(C(F)(F)F)n3)CC2)cc1	-44.2	4.1	14.3*	-7.1	3.8
COc1cccc(C(=O)Oc2ccccc2/C=C\C(=O)c2cc3ccccc3o2)c1	-34.1	24.1	16.4*	3.5	7.8
COc1ccc(N2CCN(c3oc(COc4ccc(Cl)cc4)nc3C#N)CC2)cc1	-12.9	8.1	12.9*	-7.7	5.2
CSc1ncccc1C(=O)OCC(=O)c1cccc(Br)c1	/	/	4.7	/	/
CC(=O)C(N=Nc1ccccc1)(Sc1nnc(-c2ccccc2)n1-c1ccccc1)C(C)=O	-71.8	26.3	11.5*	15.7	2.8
Cc1ccccc1OCCC(=O)Nc1cccc(S(=O)(=O)Nc2ccccc2Cl)c1	-23.5	23.0	17.4*	6.6	2.8
CN(C)c1ccc(NC(=O)COC(=O)Cn2nnc3ccccc32)cc1	-9.5	22.9	2.4	-0.7	/
COc1cc(Cl)c(C)cc1NC(=O)CSc1nnc(CCC(=O)O)c(=O)[nH]1	/	/	1.4	/	/
COc1ccc(S(=O)(=O)N(C)C)cc1NC(=O)Cc1cccs1	/	/	2.1	/	/
Cc1nn(CCOc2cccc(Br)c2)c(C)c1[N+](=O)[O-]	/	/	0.1	/	/
COc1ccc(-c2cc(C(=O)NCCc3ccccc3)no2)cc1OC	-47.5	4.0	3.1	-11.0	/
O=C(/C=C/c1ccc2c(c1)OCCCO2)c1ccc2ccccc2c1O	-29.9	8.2	12.3*	-0.3	6.0
COc1cc(/C=N/n2nnnc2N)ccc1OCc1c(C)no[n+]1[O-]	-33.0	9.2	5.7	3.8	/
CC(=O)Nc1ccc(S(=O)(=O)N2CCN(C(=O)c3cccnc3)CC2)cc1	-12.2	15.7	0.6	7.7	/
O=C(CSc1nnc(CNC(=O)c2cccs2)o1)NCC1CCCO1 (configuration not stated)	/	/	0.3	/	/
O=C(Oc1ccc(-n2cnnn2)cc1)c1ccccc1	/	/	0.5	/	/
C=CCn1c(C)cc(C(=O)CSc2nnc(NCc3ccccc3)s2)c1C	64.0*	3.3	14.2*	-8.9	1.5
CCN(Cc1cnn(C)c1)Cc1nc(C(c2ccccc2)c2ccccc2)no1	/	/	-1.6	/	/
SMILES	BB579 growth dn	Measles CPE	RAM inhibit	Yeast lifespan up	RAM efflux-def
CC1CCCN(C(=O)C(C)Sc2nc(-c3ccccc3)cc(C(F)(F)F)n2)C1 (configuration not stated)	-87.0	4.8	14.4*	20.3	1.6
COc1ccc(C(=O)N/C(=C\c2ccc3c(c2)OCO3)C(=O)Nc2cccc(C(=O)O)c2)cc1	/	/	1.5	/	/
O=C(/C=C/c1ccc(N2CCCCC2)c([N+](=O)[O-])c1)c1ccc(S(=O)(=O)N2CCCC2)cc1	-43.8	4.0	11.9*	3.5	5.8
Cc1ccc(C(=O)Nc2ccc3c(c2)CCC3)o1	-1.5	26.5	-0.3	-15.1	/
CC(=O)Nc1ccc(C(=O)OC2CCCCC2=O)cc1 (configuration not stated)	-67.5	26.8	1.6	-8.0	/
O=C(NCc1ccccc1)c1ccc(Br)cc1	/	/	1.2	/	/
Cc1cc(C(=O)COC(=O)C2=NNC(=O)CC2)c(C)n1-c1ccccc1	-38.6	8.3	0.7	10.5	/
CCCCNC(=S)N(C)/N=C/c1ccc(OCC(=O)Nc2ccc(OC)cc2)c(OC)c1	-20.3	10.4	15.1*	-0.5	3.5
CCN(CC)C(=O)CC(c1ccc(F)cc1)c1ccc(OC)cc1 (configuration not stated)	-8.0	8.2	-0.1	14.4	/
Cc1ccc(NC(=O)c2oc3ccc(S(=O)(=O)N4CCC5(CC4)OCCO5)cc3c2C)cc1C	-44.5	5.3	12.4*	14.3	1.4
O=C(Cn1cnc2c(cnn2-c2ccccc2)c1=O)Nc1ccc(S(=O)(=O)N2CCOCC2)cc1	-6.5	12.1	4.8	-3.3	/
CCCN1C=CC(=C2C(=O)c3ccccc3C2=O)C=C1	21.2	29.4	1.7	-13.2	/
CCOC(=O)c1sc(NC(=O)CSc2nnc(-c3ccc(OC)cc3)n2CCOC)nc1C	-38.6	28.4	12.4*	-3.3	1.5
CCOc1ccc(S(=O)(=O)Nc2nc3ccc(OC)cc3s2)cc1	-40.3	5.2	12.2*	2.5	2.6
COc1ccc(C(=O)/C=C/c2ccc(OC)c(COc3ccccc3F)c2)cc1	-38.5	7.0	18.8*	-1.6	5.2
CC(=O)N(C)c1nc(N)n(-c2ccccc2)n1	/	/	1.3	/	/
CCOc1cc(/C=N/Nc2nc(Nc3ccccc3)nc(N3CCCCC3)n2)ccc1OCC(=O)O	/	/	18.5*	/	7.5
O=C(Cc1ccc(Cl)cc1Cl)OCC(=O)N1CCN(C(=O)c2ccco2)CC1	/	/	0.4	/	/
O=C(/C(=N/N=C/c1ccc(O)c(O)c1O)c1ccccc1)c1ccccc1	95.1*	23.3	17.0*	-10.6	1.4
COc1ccc(C(C#N)c2ccc(=O)[nH]n2)cc1 (configuration not stated)	/	/	1.1	/	/
Brc1ccccc1-c1nnc2sc(Cc3ccccc3)nn12	-52.2	18.2	33.4*	-8.0	4.2
CNC(=O)/C(C#N)=C/c1c(N(Cc2ccccc2)Cc2ccccc2)nc2ccccn2c1=O	-23.4	18.2	4.8	-3.7	/
Cc1ccc(/C=N/NC(=O)c2ccccc2OCc2cccc(Br)c2)o1	/	/	0.3	/	/
CCc1ccccc1NC(=S)N(CCCN(C)C)Cc1cc2cc3c(cc2[nH]c1=O)OCO3	/	/	0.5	/	/
CCc1ccc(OCC(=O)N2c3ccccc3CCc3ccccc32)cc1	-44.0	1.4	17.6*	8.0	6.0
SMILES	BB579 growth dn	Measles CPE	RAM inhibit	Yeast lifespan up	RAM efflux-def
C[N+]1(C2CCC3CCCC2C3O)CCCCC1 (configuration not stated)	/	/	0.4	/	/
CCOc1cc(/C=N/N2CCOCC2)ccc1OCc1ccc(C(=O)OC)o1	/	/	-0.1	/	/
O=C(NCc1ccccc1)C1=C[C@@H](c2ccccc2)C[C@@H](OCc2ccc(CO)cc2)O1	/	/	7.6	/	/
O=C(Cc1ccccc1)NCC(=O)OCC(=O)c1ccccc1Cl	/	/	0.8	/	/
O=C1CCC(/C=C/c2ccccc2)=NN1Cc1ccccc1Cl	-81.0	16.2	23.1*	-5.6	1.5
CN=C1S/C(=C\c2ccc(N3CCOCC3)cc2C)C(=O)N1C	-30.4	13.1	2.8	-2.6	/
Cc1cc(C)c(OC2(c3ccccc3)OC(=O)c3ccccc32)c(C)c1 (configuration not stated)	-40.5	4.5	12.3*	-2.6	3.2
COC(=O)c1ccccc1NC(=O)NCc1ccncc1	/	/	-1.5	/	/

Screening data deposited in PubChem BioAssay by several laboratories.
